{"source": "ChEMBL document CHEMBL5715941", "about": "“AZD1152, a selective inhibitor of Aurora B kinase, inhibits human tumor xenograft growth by inducing apoptosis” (Clin Cancer Res, 2007)", "key": {"HL-60 [1]": {"tested_on": "HL-60", "test": "Antitumor activity against human HL-60 cells xenografted in immunodeficient athymic mouse assessed as inhibition of tumor growth at 75 mg/kg, ip administered twice daily for 13 days relative to control", "assay_type": "functional, organism-based", "conditions": "time 13.0 day"}, "[2]": {"test": "Toxicity in athymic nude rat xenografted with human SW620 cells assessed as maximal body weight loss at 25 mg/kg/day, iv for 24 h following 4 days", "assay_type": "organism-based, SW-620", "conditions": "in vivo, 96 h, time 4 day", "in_short": "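Male nude rats bearing SW620 xenografts received vehicle or AZD1152 at 25 mg/kg/d i.v. once daily for 4 consecutive days. Body weight was tracked, with maximal loss taken relative to vehicle-treated animals.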"}, "HL-60 [3]": {"tested_on": "HL-60", "test": "Antitumor activity against human HL-60 cells xenografted in immunodeficient athymic mouse assessed as inhibition of tumor growth at 45 mg/kg, iv administered twice daily for 5 days relative to control", "assay_type": "functional", "conditions": "HL-60, 120 h, time 5 day"}}}
{"molecule": "Cc1cc(Nc2cc(N3CCN(C)CC3)nc(Sc3ccc(NC(=O)C4CC4)cc3)n2)n[nH]1", "values": [{"measurement": "inhibition", "setting": "HL-60 [1]", "value": 98, "unit": "%"}]}
{"molecule": "CCN(CCCOc1ccc2c(Nc3cc(CC(=O)Nc4cccc(F)c4)n[nH]3)ncnc2c1)CCOP(=O)(O)O", "note": "[BARASERTIB]", "values": [{"measurement": "Activity", "setting": "[2]", "value": 5, "unit": "%"}]}
{"molecule": "CCc1cccc(CC)c1NC(=O)N1Cc2[nH]nc(NC(=O)c3ccc(N4CCN(C)CC4)cc3)c2C1", "note": "[PHA-680632]", "values": [{"measurement": "inhibition in vivo at 45 mg/kg", "setting": "HL-60 [3]", "value": 85, "unit": "%"}]}
